Test results reported in ChEMBL document CHEMBL1833818, “Synthesis of phenanthroindolizidine alkaloids and evaluation of their antitumor activities and toxicities” (Bioorg Med Chem Lett, 2011).

How the values were obtained:
[1] = test system: HT-29; test: Cytotoxicity against human HT-29 cells after 96 hrs by […] assay; type: functional, cell-based; conditions: HT-29, 96 h
Procedure, shortened: (§1)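 Exponentially growing cells seeded at 10³ cells/well; serially diluted compounds added next day, 96 h exposure. Tetrazolium reagent (2-(2-methoxy-4-nitrophenyl)-3-(4-nitrophenyl)-5-(2,4-disulfophenyl)-2H-tetrazolium) added, 1 h at 37 °C, absorbance 450 nm. IC50 = concentration inhibiting growth 50% versus solvent-treated cells.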

[2] = test system: HCT-116; test: Cytotoxicity against human HCT116 cells after 96 hrs by […] assay; type: functional, cell-based; conditions: HCT-116, 96 h; procedure, shortened: as §1
[3] = test system: Mus musculus; test: Toxicity in human HCT116 cells xenografted nude mouse assessed as mortality at 200 mg/kg, ip; type: organism-based, HCT-116; design: dose 200 mg/kg, route intraperitoneal; conditions: in vivo
Procedure, shortened: (§2)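 HCT116 cells, 2 × 10⁶ per mouse, implanted s.c. in 6-week-old male nude mice. Mice were grouped 5 per group once the estimated tumour volume reached about 100 mm³ (day 0). Samples were given i.p. 10 times, on days 1–5 and 8–12. Tumours were excised and weighed on day 21 after inoculation. Mortality was recorded per group.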

[4] = test system: HCT-116; test: Antitumor activity against human HCT116 cells xenografted in nude mouse assessed as tumor growth inhibition at 200 mg/kg, ip administered 10 times on days 1 to 5 and 8 to 12 measured on day 21 post-implantation relative to control; type: functional; conditions: HCT-116, ip, 504 h, route intraperitoneal, read-out: GI
Procedure, shortened: (§3)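 HCT116 cells (2 × 10⁶/mouse) implanted s.c. in 6-week-old male nude mice; groups of 5 formed when estimated tumor volume reached about 100 mm³ (day 0). Dosing i.p. on days 1–5 and 8–12. Tumors excised and weighed day 21 after inoculation; inhibition rate (%) = [1 − mean tumor weight treated/mean tumor weight control] × 100.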

[5] = Antitumor activity against mouse Meth-A cells xenografted in BALB/c mouse assessed as tumor growth inhibition at 50 mg/kg, iv administered on day 1, 5, 9 and measured on day 21 post-implantation relative to control; type: functional; conditions: read-out: GI
Procedure, shortened: (§4)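 Meth A sarcoma cells (2.5 × 10⁵/mouse) inoculated s.c. into 7-week-old male BALB/c mice, 5 per group; i.v. injection on days 1, 5 and 9. Tumors excised and weighed on day 21 post-inoculation; inhibition rate (%) = [1 − mean tumor weight treated/mean tumor weight control] × 100. Mortality also recorded.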

[6] = test system: Mus musculus; test: Toxicity in mouse Meth-A cells xenografted BALB/c mouse assessed as mortality at 25 mg/kg, iv; type: organism-based; design: dose 25 mg/kg, route intravenous; conditions: in vivo
Procedure, shortened: (§5)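 Meth A sarcoma cells, 2.5 × 10⁵ per mouse, inoculated s.c. into 7-week-old male BALB/c mice, 5 per group. Samples were injected i.v. on days 1, 5 and 9. Tumours were excised and weighed on day 21 after inoculation. Mortality was recorded per group as deaths/5.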

[7] = test system: A549; test: Cytotoxicity against human A549 cells after 96 hrs by […] assay; type: functional, cell-based; conditions: A549, 96 h; procedure, shortened: as §1
[8] = test system: Mus musculus; test: Toxicity in mouse Meth-A cells xenografted BALB/c mouse assessed as mortality at 50 mg/kg, iv; type: organism-based; design: dose 50 mg/kg, route intravenous; conditions: in vivo; procedure, shortened: as §5
[9] = Antitumor activity against mouse Meth-A cells xenografted in BALB/c mouse assessed as tumor growth inhibition at 25 mg/kg, iv administered on day 1, 5, 9 and measured on day 21 post-implantation relative to control; type: functional; conditions: read-out: GI; procedure, shortened: as §4
[10] = test system: Mus musculus; test: Toxicity in human HCT116 cells xenografted nude mouse assessed as mortality at 100 mg/kg, ip; type: organism-based, HCT-116; design: dose 100 mg/kg, route intraperitoneal; conditions: in vivo; procedure, shortened: as §2
[11] = test system: HCT-116; test: Antitumor activity against human HCT116 cells xenografted in nude mouse assessed as tumor growth inhibition at 100 mg/kg, ip administered 10 times on days 1 to 5 and 8 to 12 measured on day 21 post-implantation relative to control; type: functional; conditions: HCT-116, ip, 504 h, route intraperitoneal, read-out: GI; procedure, shortened: as §3
[12] = Toxicity in human HCT116 cells xenografted nude mouse assessed as mortality at 6.25 mg/kg, ip; type: organism-based, HCT-116; design: dose 6.25 mg/kg, route intraperitoneal; conditions: in vivo, read-out: Activity; procedure, shortened: as §2
[13] = test system: HCT-116; test: Antitumor activity against human HCT116 cells xenografted in nude mouse assessed as tumor growth inhibition at 135 mg/kg, ip administered 10 times on days 1 to 5 and 8 to 12 measured on day 21 post-implantation relative to control; type: functional; conditions: HCT-116, ip, 504 h, route intraperitoneal, read-out: GI; procedure, shortened: as §3
[14] = test system: Mus musculus; test: Toxicity in human HCT116 cells xenografted nude mouse assessed as mortality at 135 mg/kg, ip; type: organism-based, HCT-116; design: dose 135 mg/kg, route intraperitoneal; conditions: in vivo; procedure, shortened: as §2
[15] = Antitumor activity against mouse Meth-A cells xenografted in BALB/c mouse assessed as tumor growth inhibition at 100 mg/kg, iv administered on day 1, 5, 9 and measured on day 21 post-implantation relative to control; type: functional; conditions: read-out: GI; procedure, shortened: as §4
[16] = test system: Mus musculus; test: Toxicity in mouse Meth-A cells xenografted BALB/c mouse assessed as mortality at 100 mg/kg, iv; type: organism-based; design: dose 100 mg/kg, route intravenous; conditions: in vivo; procedure, shortened: as §5

Row | SMILES | IC50 [1] [nM] | IC50 [2] [nM] | IC50 [7] [nM] | other results
1 | COc1cc2c3c(c4ccc(O)cc4c2cc1OC)C[C@@H]1CCCN1C3 | 1.8 | 0.5 | 0.6 | Activity [3]: Non-toxic; inhibition in vivo at 200 mg/kg [4]: 48.7%; inhibition in vivo at 50 mg/kg [5]: 70.8%; Activity [6]: Non-toxic; Activity [8]: Non-toxic; inhibition in vivo at 25 mg/kg [9]: 46.9%; Activity [10]: Non-toxic; inhibition in vivo at 100 mg/kg [11]: 35.7%
2 | COc1cc2c3c(c4ccc(OC(C)=O)cc4c2cc1OC)C[C@@H]1CCCN1C3 | 3.5 | 2 | 2.8 | Activity [3]: Non-toxic; inhibition in vivo at 200 mg/kg [4]: 34.7%
3 | CCc1ccc2c3c(c4cc(OC)c(OC)cc4c2c1)CN1CCC[C@H]1C3 | 484 | 403 | 441 | –
4 | COc1ccc2c3c(c4cc(OC)c(OC)cc4c2c1)CN1CCC[C@H]1C3 | 45.1 | 41.7 | 43.8 | –
5 | COc1cc2c3c(c4ccc(O)cc4c2cc1OC)[C@H](O)[C@H]1CCCN1C3 | 935 | 671 | 818 | –
6 | COc1cc2c3c(c4cccc(O)c4c2cc1OC)C[C@@H]1CCCN1C3 | 452 | 4.7 | 5.5 | –
7 | Oc1ccc2c3c(c4cc5c(cc4c2c1)OCO5)CN1CCC[C@H]1C3 | 879 | 377 | 392 | –
8 | COc1cc2c3c(c4ccccc4c2cc1OC)C[C@@H]1CCCN1C3 | 57.1 | 49.6 | 48.9 | Activity [10]: Non-toxic; inhibition in vivo at 100 mg/kg [11]: 21%
9 | COc1cc2c3c(c4ccc(O)cc4c2cc1OC)C[C@H]1CCCN1C3 | 158 | 59.9 | 58.2 | –
10 | COc1cc2c3c(c4cc(O)ccc4c2cc1OC)C[C@@H]1CCCN1C3 | 32.1 | 23.5 | 21.6 | –
11 | CCOc1cc2c3c(c4ccc(O)cc4c2cc1OCC)C[C@@H]1CCCN1C3 | 80.5 | 38.8 | 42.2 | –
12 | COc1cc2c3c(c4ccc(F)cc4c2cc1OC)C[C@@H]1CCCN1C3 | 58.9 | 48.1 | 51 | Activity [3]: Toxic; mortality [12]: 10%; Activity [10]: Non-toxic; inhibition in vivo at 100 mg/kg [11]: 30.7%
13 | COc1cc2c3c(c4ccc(O)cc4c2cc1OC)[C@@H](O)[C@H]1CCCN1C3 | 37 | 32.4 | 30.6 | –
14 | COc1cc2c3c(c4ccc(O)cc4c2cc1OC)[C@@H](O)[C@@H]1CCCN1C3 | 53.6 | 44.4 | 52.3 | –
15 | CCc1c2c(nc3ccc(OC(=O)N4CCC(N5CCCCC5)CC4)cc13)-c1cc3c(c(=O)n1C2)COC(=O)[C@]3(O)CC.Cl | – | – | – | inhibition in vivo at 135 mg/kg [13]: 77%; Activity [14]: Non-toxic; inhibition in vivo at 50 mg/kg [5]: 46.2%; inhibition in vivo at 100 mg/kg [15]: 78.3%; Activity [16]: Non-toxic; Activity [8]: Non-toxic
16 | COc1cc2c3c(c4ccc(O)cc4c2cc1OC)[C@H](O)[C@@H]1CCCN1C3 [TYLOPHORIDICINE E] | 2.9 | 1.3 | 2.7 | Activity [6]: Non-toxic; Activity [8]: Toxic; inhibition in vivo at 25 mg/kg [9]: 30.6%
